Results as given in ChEMBL document CHEMBL3045504, “Activity of 1,4-benzoquinones against formosan subterranean termites (Coptotermes formosanus)” (2008).

Assays:
Assay type in all cases: functional
Coptotermes formosanus [1] = experiment: Termiticidal activity against Coptotermes formosanus placed on 1 % wt/wt compound treated filter paper assessed as termite mortality measured 21 days post compound exposure
Coptotermes formosanus [2] = experiment: Termiticidal activity against Coptotermes formosanus placed on 1 % wt/wt compound treated filter paper assessed as termite mortality measured 11 days post compound exposure
Coptotermes formosanus [3] = experiment: Termiticidal activity against Coptotermes formosanus placed on 1 % wt/wt compound treated filter paper assessed as termite mortality measured 3 days post compound exposure
Coptotermes formosanus [4] = experiment: Antifeedant activity against Coptotermes formosanus placed on 1 % wt/wt compound treated filter paper assessed as filter paper consumption measured 21 days post compound exposure (reference value: 54.4 +/- 20.7 mg)
Coptotermes formosanus [5] = experiment: Termiticidal activity against Coptotermes formosanus placed on 0.001 % wt/wt compound treated filter paper assessed as termite mortality measured 17 days post compound exposure
In short: (§1)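 Treated filter paper disks moistened with 100 µL water; 20 C. formosanus workers (third instar or greater) plus 1 soldier per dish from field colonies kept on spruce, ca. 100% RH, 26.6 °C. Daily mortality scored for 3 weeks; cumulative percent mortality from four replicates, each a different colony; water-only controls; ANOVA, protected Fisher LSD (P < 0.05) after arcsine square-root transform.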

Coptotermes formosanus [6] = experiment: Termiticidal activity against Coptotermes formosanus placed on 0.01 % wt/wt compound treated filter paper assessed as termite mortality measured 17 days post compound exposure; in short: as §1
Coptotermes formosanus [7] = experiment: Termiticidal activity against Coptotermes formosanus placed on 0.05 % wt/wt compound treated filter paper assessed as termite mortality measured 17 days post compound exposure; in short: as §1
Coptotermes formosanus [8] = experiment: Termiticidal activity against Coptotermes formosanus placed on 0.1 % wt/wt compound treated filter paper assessed as termite mortality measured 17 days post compound exposure; in short: as §1
Coptotermes formosanus [9] = experiment: Termiticidal activity against Coptotermes formosanus placed on 0.5 % wt/wt compound treated filter paper assessed as termite mortality measured 17 days post compound exposure; in short: as §1
Coptotermes formosanus [10] = experiment: Termiticidal activity against Coptotermes formosanus placed on 0.001 % wt/wt compound treated filter paper assessed as termite mortality measured 13 days post compound exposure; in short: as §1
Coptotermes formosanus [11] = experiment: Termiticidal activity against Coptotermes formosanus placed on 0.01 % wt/wt compound treated filter paper assessed as termite mortality measured 13 days post compound exposure; in short: as §1
Coptotermes formosanus [12] = experiment: Termiticidal activity against Coptotermes formosanus placed on 0.05 % wt/wt compound treated filter paper assessed as termite mortality measured 13 days post compound exposure; in short: as §1
Coptotermes formosanus [13] = experiment: Termiticidal activity against Coptotermes formosanus placed on 0.1 % wt/wt compound treated filter paper assessed as termite mortality measured 13 days post compound exposure; in short: as §1
Coptotermes formosanus [14] = experiment: Termiticidal activity against Coptotermes formosanus placed on 0.5 % wt/wt compound treated filter paper assessed as termite mortality measured 13 days post compound exposure; in short: as §1
Coptotermes formosanus [15] = experiment: Termiticidal activity against Coptotermes formosanus placed on 0.001 % wt/wt compound treated filter paper assessed as termite mortality measured 11 days post compound exposure; in short: as §1
Coptotermes formosanus [16] = experiment: Termiticidal activity against Coptotermes formosanus placed on 0.01 % wt/wt compound treated filter paper assessed as termite mortality measured 11 days post compound exposure; in short: as §1
Coptotermes formosanus [17] = experiment: Termiticidal activity against Coptotermes formosanus placed on 0.05 % wt/wt compound treated filter paper assessed as termite mortality measured 11 days post compound exposure; in short: as §1
Coptotermes formosanus [18] = experiment: Termiticidal activity against Coptotermes formosanus placed on 0.1 % wt/wt compound treated filter paper assessed as termite mortality measured 11 days post compound exposure; in short: as §1
Coptotermes formosanus [19] = experiment: Termiticidal activity against Coptotermes formosanus placed on 0.001 % wt/wt compound treated filter paper assessed as termite mortality measured 9 days post compound exposure; in short: as §1
Coptotermes formosanus [20] = experiment: Termiticidal activity against Coptotermes formosanus placed on 0.01 % wt/wt compound treated filter paper assessed as termite mortality measured 9 days post compound exposure; in short: as §1
Coptotermes formosanus [21] = experiment: Termiticidal activity against Coptotermes formosanus placed on 0.05 % wt/wt compound treated filter paper assessed as termite mortality measured 9 days post compound exposure; in short: as §1
Coptotermes formosanus [22] = experiment: Termiticidal activity against Coptotermes formosanus placed on 0.1 % wt/wt compound treated filter paper assessed as termite mortality measured 9 days post compound exposure; in short: as §1
Coptotermes formosanus [23] = experiment: Termiticidal activity against Coptotermes formosanus placed on 0.5 % wt/wt compound treated filter paper assessed as termite mortality measured 9 days post compound exposure; in short: as §1
Coptotermes formosanus [24] = experiment: Termiticidal activity against Coptotermes formosanus placed on 0.001 % wt/wt compound treated filter paper assessed as termite mortality measured 6 days post compound exposure; in short: as §1
Coptotermes formosanus [25] = experiment: Termiticidal activity against Coptotermes formosanus placed on 0.01 % wt/wt compound treated filter paper assessed as termite mortality measured 6 days post compound exposure; in short: as §1
Coptotermes formosanus [26] = experiment: Termiticidal activity against Coptotermes formosanus placed on 0.05 % wt/wt compound treated filter paper assessed as termite mortality measured 6 days post compound exposure; in short: as §1
Coptotermes formosanus [27] = experiment: Termiticidal activity against Coptotermes formosanus placed on 0.1 % wt/wt compound treated filter paper assessed as termite mortality measured 6 days post compound exposure; in short: as §1
Coptotermes formosanus [28] = experiment: Termiticidal activity against Coptotermes formosanus placed on 0.5 % wt/wt compound treated filter paper assessed as termite mortality measured 6 days post compound exposure; in short: as §1
Coptotermes formosanus [29] = experiment: Termiticidal activity against Coptotermes formosanus placed on 0.5 % wt/wt compound treated filter paper assessed as termite mortality measured 21 days post compound exposure; in short: as §1
Coptotermes formosanus [30] = experiment: Termiticidal activity against Coptotermes formosanus placed on 0.5 % wt/wt compound treated filter paper assessed as termite mortality measured 11 days post compound exposure; in short: as §1
Coptotermes formosanus [31] = experiment: Antifeedant activity against Coptotermes formosanus placed on 0.001 % wt/wt compound treated filter paper assessed as filter paper consumption measured 21 days post compound exposure (reference value: 44.6 +/- 0.0 mg)
Coptotermes formosanus [32] = experiment: Antifeedant activity against Coptotermes formosanus placed on 0.01 % wt/wt compound treated filter paper assessed as filter paper consumption measured 21 days post compound exposure (reference value: 44.6 +/- 0.0 mg)
Coptotermes formosanus [33] = experiment: Antifeedant activity against Coptotermes formosanus placed on 0.05 % wt/wt compound treated filter paper assessed as filter paper consumption measured 21 days post compound exposure (reference value: 44.6 +/- 0.0 mg)
Coptotermes formosanus [34] = experiment: Antifeedant activity against Coptotermes formosanus placed on 0.1 % wt/wt compound treated filter paper assessed as filter paper consumption measured 21 days post compound exposure (reference value: 44.6 +/- 0.0 mg)
Coptotermes formosanus [35] = experiment: Antifeedant activity against Coptotermes formosanus placed on 0.5 % wt/wt compound treated filter paper assessed as filter paper consumption measured 21 days post compound exposure (reference value: 44.6 +/- 0.0 mg)
Coptotermes formosanus [36] = experiment: Antifeedant activity against Coptotermes formosanus placed on 1 % wt/wt compound treated filter paper assessed as filter paper consumption measured 21 days post compound exposure (reference value: 15.9 +/- 10.4 mg)
Coptotermes formosanus [37] = experiment: Termiticidal activity against Coptotermes formosanus placed on 0.001 % wt/wt compound treated filter paper assessed as termite mortality measured 21 days post compound exposure; in short: as §1
Coptotermes formosanus [38] = experiment: Termiticidal activity against Coptotermes formosanus placed on 0.01 % wt/wt compound treated filter paper assessed as termite mortality measured 21 days post compound exposure; in short: as §1
Coptotermes formosanus [39] = experiment: Termiticidal activity against Coptotermes formosanus placed on 0.05 % wt/wt compound treated filter paper assessed as termite mortality measured 21 days post compound exposure; in short: as §1
Coptotermes formosanus [40] = experiment: Termiticidal activity against Coptotermes formosanus placed on 0.1 % wt/wt compound treated filter paper assessed as termite mortality measured 21 days post compound exposure; in short: as §1
Coptotermes formosanus [41] = experiment: Antifeedant activity against Coptotermes formosanus placed on 0.5 % wt/wt compound treated filter paper assessed as filter paper consumption measured 21 days post compound exposure (reference value: 54.4 +/- 20.7 mg)
Coptotermes formosanus [42] = experiment: Antifeedant activity against Coptotermes formosanus placed on 0.001 % wt/wt compound treated filter paper assessed as filter paper consumption measured 21 days post compound exposure
Coptotermes formosanus [43] = experiment: Antifeedant activity against Coptotermes formosanus placed on 0.01 % wt/wt compound treated filter paper assessed as filter paper consumption measured 21 days post compound exposure
Coptotermes formosanus [44] = experiment: Antifeedant activity against Coptotermes formosanus placed on 0.05 % wt/wt compound treated filter paper assessed as filter paper consumption measured 21 days post compound exposure
Coptotermes formosanus [45] = experiment: Antifeedant activity against Coptotermes formosanus placed on 0.1 % wt/wt compound treated filter paper assessed as filter paper consumption measured 21 days post compound exposure (reference value: 54.4 +/- 20.7 mg)
Coptotermes formosanus [46] = experiment: Antifeedant activity against Coptotermes formosanus placed on 1 % wt/wt compound treated filter paper assessed as filter paper consumption measured 21 days post compound exposure (reference value: 85 +/- 15.1 mg)

CC1=CC(=O)C(C)=C(C)C1=O
mortality (Coptotermes formosanus [1]): 36.7%
mortality (Coptotermes formosanus [2]): 18.3%
mortality (Coptotermes formosanus [3]): 0%
Activity (Coptotermes formosanus [4]): 55.4 mg

CCCCCC1=CC(=O)C=C(OC)C1=O [Primin]
mortality (Coptotermes formosanus [5]): 1.7%
mortality (Coptotermes formosanus [6]): 10%
mortality (Coptotermes formosanus [7]): 8.3%
mortality (Coptotermes formosanus [8]): 40%
mortality (Coptotermes formosanus [9]): 100%
mortality (Coptotermes formosanus [10]): 0%
mortality (Coptotermes formosanus [11]): 5%
mortality (Coptotermes formosanus [12]): 5%
mortality (Coptotermes formosanus [13]): 36.7%
mortality (Coptotermes formosanus [14]): 96.7%
mortality (Coptotermes formosanus [15]): 0%
mortality (Coptotermes formosanus [16]): 0%
mortality (Coptotermes formosanus [17]): 3.3%
mortality (Coptotermes formosanus [18]): 28.3%
mortality (Coptotermes formosanus [19]): 0%
mortality (Coptotermes formosanus [20]): 0%
mortality (Coptotermes formosanus [21]): 3.3%
mortality (Coptotermes formosanus [22]): 21.7%
mortality (Coptotermes formosanus [23]): 80%
mortality (Coptotermes formosanus [24]): 0%
mortality (Coptotermes formosanus [25]): 0%
mortality (Coptotermes formosanus [26]): 3.3%
mortality (Coptotermes formosanus [27]): 21.7%
mortality (Coptotermes formosanus [28]): 56.7%
mortality (Coptotermes formosanus [1]): 100%
mortality (Coptotermes formosanus [2]): 100%
mortality (Coptotermes formosanus [3]): 87.5%
mortality (Coptotermes formosanus [29]): 100%
mortality (Coptotermes formosanus [30]): 91.7%
Activity (Coptotermes formosanus [31]): 48.8 mg
Activity (Coptotermes formosanus [32]): 48.4 mg
Activity (Coptotermes formosanus [33]): 42.2 mg
Activity (Coptotermes formosanus [34]): 26.8 mg
Activity (Coptotermes formosanus [35]): 4.9 mg
Activity (Coptotermes formosanus [36]): 0.1 mg
mortality (Coptotermes formosanus [37]): 8.3%
mortality (Coptotermes formosanus [38]): 21.7%
mortality (Coptotermes formosanus [39]): 25%
mortality (Coptotermes formosanus [40]): 50%

CC1=CC(=O)C(C(C)C)=CC1=O [THYMOQUINONE]
mortality (Coptotermes formosanus [5]): 5%
mortality (Coptotermes formosanus [6]): 5%
mortality (Coptotermes formosanus [7]): 6.7%
mortality (Coptotermes formosanus [8]): 8.3%
mortality (Coptotermes formosanus [9]): 11.7%
mortality (Coptotermes formosanus [10]): 1.7%
mortality (Coptotermes formosanus [11]): 5%
mortality (Coptotermes formosanus [12]): 6.7%
mortality (Coptotermes formosanus [13]): 6.7%
mortality (Coptotermes formosanus [14]): 10%
mortality (Coptotermes formosanus [15]): 1.7%
mortality (Coptotermes formosanus [16]): 3.3%
mortality (Coptotermes formosanus [17]): 0%
mortality (Coptotermes formosanus [18]): 1.7%
mortality (Coptotermes formosanus [19]): 1.7%
mortality (Coptotermes formosanus [20]): 3.3%
mortality (Coptotermes formosanus [21]): 0%
mortality (Coptotermes formosanus [22]): 1.7%
mortality (Coptotermes formosanus [23]): 6.7%
mortality (Coptotermes formosanus [24]): 0%
mortality (Coptotermes formosanus [25]): 0%
mortality (Coptotermes formosanus [26]): 0%
mortality (Coptotermes formosanus [27]): 0%
mortality (Coptotermes formosanus [28]): 1.7%
mortality (Coptotermes formosanus [1]): 100%
mortality (Coptotermes formosanus [2]): 100%
mortality (Coptotermes formosanus [3]): 100%
mortality (Coptotermes formosanus [29]): 18.3%
mortality (Coptotermes formosanus [30]): 6.7%
Activity (Coptotermes formosanus [41]): 93.1 mg
Activity (Coptotermes formosanus [42]): 80.6 mg
Activity (Coptotermes formosanus [43]): 75.4 mg
Activity (Coptotermes formosanus [44]): 74 mg
Activity (Coptotermes formosanus [45]): 83.5 mg
Activity (Coptotermes formosanus [46]): 0 mg
mortality (Coptotermes formosanus [37]): 5%
mortality (Coptotermes formosanus [38]): 11.7%
mortality (Coptotermes formosanus [39]): 8.3%
mortality (Coptotermes formosanus [40]): 8.3%
